Data taken from article PMC7429258 (Molecular pharmaceutics, 2020).
Entries after “also recorded” stand apart in the source; their conditions may differ.

Key:
[1] = system: untransfected HEK293 cells; assay: fura-2 assay of [Ca2+]i in untransfected HEK293 cells; format: cell-based, human; conditions: DG2 0.1–10 μM; ADP 20 μM positive control
How it was run: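 Trypsinized HEK293 cells plated on rat tail collagen-coated 96-well plates and loaded with fura-2 AM. Read in kinetic mode on a fluorescence plate reader. Test solutions added by automated pipetting at 100 s. Data sampled at 6 s intervals over 300 s. Read-out: percent change in 340/380 ratio after baseline subtraction. Each experiment repeated at least three times.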

CCK2i4svR = target: T1, CCK2i4svR (Homo sapiens, UniProt P32239); format: binding; conditions: read-out: IC50, displacement of [125I][I-Tyr12,Leu15]gastrin; HEK293-CCK2i4svR cell membranes, 60 min at 22 °C, mean ± SD, n = 3
T1 sequence (P32239 1-516 isoform P32239-2): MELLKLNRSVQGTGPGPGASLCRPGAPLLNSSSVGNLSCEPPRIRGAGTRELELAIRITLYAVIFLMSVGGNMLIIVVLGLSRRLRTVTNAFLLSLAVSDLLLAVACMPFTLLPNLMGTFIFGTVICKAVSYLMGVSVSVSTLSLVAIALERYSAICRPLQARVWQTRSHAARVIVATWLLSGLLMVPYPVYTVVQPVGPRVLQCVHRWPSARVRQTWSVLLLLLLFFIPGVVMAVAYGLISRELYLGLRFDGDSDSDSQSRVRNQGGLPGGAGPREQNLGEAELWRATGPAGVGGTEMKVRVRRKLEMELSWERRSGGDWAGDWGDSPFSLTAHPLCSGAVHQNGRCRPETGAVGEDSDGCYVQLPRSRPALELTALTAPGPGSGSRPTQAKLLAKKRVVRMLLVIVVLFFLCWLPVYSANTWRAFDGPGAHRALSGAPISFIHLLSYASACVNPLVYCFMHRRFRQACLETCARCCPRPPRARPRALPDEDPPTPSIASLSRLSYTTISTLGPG
How it was run: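 Parent nonpeptidic antagonist served as reference. Stopped with ice-cold 10 mM HEPES pH 7.4/150 mM NaCl, then rapid GF/B glass-fibre filtration and gamma counting. IC50 by one-site nonlinear regression; mean ± SD, three experiments in triplicate.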

Row | Compound | agonist action on [Ca2+]i in untransfected HEK293 cells [1] | IC50 (CCK2i4svR) [nM]
1 | Nc1ncnc2c1ncn2[C@@H]1O[C@H](COP(=O)(O)OP(=O)(O)O)[C@@H](O)[C@H]1O [ADP] | did respond; also recorded: does exert an agonist action | 
2 | CC(C)(C)C(=O)CN1C(=O)[C@H](NC(=O)Nc2cccc(C(=O)O)c2)CN(C2CCCCC2)c2ccccc21 [Z-360, 3-[[[[(3R)-5-cyclohexyl-1-(3,3-dimethyl-2-ox-obutyl)-2,3,4,5-tetrahydro-2-oxo-1H-1,5-benzodiazepin-3-yl]-amino]carbonyl]amino]benzoic acid] |  | 1.57 ± 0.14
